No end group written: not given here.
Assays:
[1] = Serum biochemical factors after intraperitoneal injection; type: in vivo, mouse; settings: blood 48 h after the injection, mean ± standard deviation
Outline: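 Mice given PBS (control) or peptide at 50 or 100 μg/mouse by single ip injection (100 μL/mouse). Blood (0.2 mL) drawn 48 h later and serum GPT, GOT, total bilirubin and uric acid quantified. Five mice per group. Data shown as mean ± SD, compared by ANOVA, p<0.05 taken as significant.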

[2] = test system: human embryonic kidney cells (HEK-293); assay: MTT cytotoxicity assay; type: cell-based; settings: 1.56–50 μg/mL, 48 h, 37°C, in words (Figure 6)
Outline: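 HEK-293 cells seeded fresh at 1×10^5 cells/well, exposed to twofold serial peptide dilutions (1.56–50 μg/mL) at 37°C in 5% CO2 for 48 h. MTT (5 mg/mL stock, 10 μL) then added for 4 h. Formazan dissolved in 100% DMSO, absorbance read at 575 nm, percentage viable cells derived. Triplicate, three independent repeats, mean ± SD.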

Row | Substance | Serum level of GOT ([1]; 50 μg/mouse ip) [U/L] | Serum level of GPT ([1]; 50 μg/mouse ip) [U/L] | Serum level of TBIL ([1]; 50 μg/mouse ip) [mg/dL] | Serum level of UA ([1]; 50 μg/mouse ip) [mg/dL] | Serum level of GOT ([1]; 100 μg/mouse ip) [U/L] | Serum level of GPT ([1]; 100 μg/mouse ip) [U/L] | Serum level of TBIL ([1]; 100 μg/mouse ip) [mg/dL] | Serum level of UA ([1]; 100 μg/mouse ip) [mg/dL] | Cytotoxic activity against HEK-293 [2]
1 | FFHHIFRGAVHVGKTIHRLVTG-NH2 [I9A-piscidin-1] | 8.96±1.12 | 6.67±0.47 | 0.21 ± 0.06 | 0.42 ± 0.07 | 10.86±1.07 | 7.17±0.37 | 0.51 ± 0.09 | 0.87 ± 0.09 | –
2 | FFHHIFRGIVHVGKTAHRLVTG-NH2 [I16A-piscidin-1] | 9.22±0.90 | 5.92±1.10 | 0.20 ± 0.04 | 0.39 ± 0.12 | 11.08±0.94 | 7.33±1.10 | 0.53 ± 0.08 | 0.77 ± 0.14 | –
3 | FFHHIFRGIVHVGKTIHRLVTG-NH2 [Piscidin-1, reference compound] | 9.48±1.06 | 5.83±0.52 | 0.19 ± 0.04 | 0.45 ± 0.06 | 10.64±0.97 | 4.62±0.42 | 0.27 ± 0.07 | 0.53 ± 0.08 | highest cytotoxic activity
4 | FFHHIFRGIVHVGKTKHRLVTG-NH2 [I16K-piscidin-1] | 8.88±0.86 | 6.43±0.86 | 0.20 ± 0.05 | 0.41 ± 0.11 | 8.53±1.15 | – | – | – | lowest activity against HEK-293 cells compared to other peptides
5 | FFHHIFRGKVHVGKTIHRLVTG-NH2 [I9K-piscidin-1] | 9.27±0.78 | 6.26±0.22 | 0.18 ± 0.07 | 0.43 ± 0.05 | 10.32±0.88 | 6.86±0.82 | 0.48 ± 0.10 | 0.81 ± 0.07 | –
